Screening data: PubChem BioAssay, Sanford-Burnham Center for Chemical Genomics
The list is not random: actives were taken first. Their share in the collection is about 1.9%.
DNMT1 block = inhibitors of human DNMT1 | P26358 | DNMT1 molecular beacon, Hinp1I cleavage, fluorescence | inhibition (reported as % activation of signal), % at 10 µM | actives 0.83% (n = 360,000) | AID 588458; in the data active means inhibition above about 50%
STEP block = blocks human striatal-enriched tyrosine phosphatase | P54829 | recombinant STEP, OMFP fluorogenic substrate, fluorescence | inhibition, % at 20 µM | actives 0.25% (n = 360,000);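 active means inhibition at 20 µM, scaled per plate between control wells, above about 37%, limit read from the data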;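 further: 0% = DMSO with enzyme and substrate and 100% = substrate only without enzyme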
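Also added – OMFP at 25 µM · Test system – STEP tyrosine phosphatase · Technique – FITC-channel fluorescence of OMFP product · Schedule – 20 min at room temperature, dark · Evaluation – control-normalized % inhibition with plate pattern correction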
SUMO1 PPI mod = SUMO1-SIM interaction modulation; P63165; SUMO1 binding to a labelled peptide, TR-FRET, 1 h; inhibition, % at 20 µM; actives 0.33% (n = 360,000); AID 602429; in the data active means inhibition above about 37%
Target sequence (P63165 whole entry, looked up): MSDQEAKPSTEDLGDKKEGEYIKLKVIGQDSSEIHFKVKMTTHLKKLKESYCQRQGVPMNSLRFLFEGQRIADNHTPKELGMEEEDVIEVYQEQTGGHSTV
LMPTP block = blocks human LMPTP phosphatase | P24666 | recombinant LMPTP-A, OMFP fluorogenic substrate, fluorescence intensity | inhibition, % at 20 µM | actives 0.22% (n = 360,000);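 active means compounds that cut the enzyme signal by at least half of the control window in the single-dose screen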;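 further: plate controls were DMSO wells with enzyme plus substrate for no effect and substrate without enzyme for full effect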
Target sequence (P24666 whole entry, looked up): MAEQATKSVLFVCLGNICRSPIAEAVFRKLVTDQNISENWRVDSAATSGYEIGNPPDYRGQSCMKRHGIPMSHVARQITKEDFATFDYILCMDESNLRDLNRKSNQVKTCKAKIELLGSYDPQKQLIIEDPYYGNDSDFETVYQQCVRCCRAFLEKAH
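Test system: LMPTP-A phosphatase enzyme. Amount: LMPTP-A at 0.625 nM final in the reaction. Reagent: OMFP substrate, 400 µM final. Times: 50 min at room temperature. Signal: endpoint fluorescence intensity from OMFP dephosphorylation. Read-out basis: % inhibition. Benchmarks: no-enzyme and uninhibited controls.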
Scp1 inh = Scp-1 (human) phosphatase inhibition; actives 0.88% (n = 340,000); inhibition, % at 20 µM; Recombinant Scp1, phosphopeptide, malachite green phosphate absorbance; Q9GZU7;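 active means inhibition above about 50% at 20 µM, limit read from the data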;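 further: plate controls were DMSO wells with enzyme for no effect and wells lacking enzyme for full effect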
Target sequence (Q9GZU7 76-261 limits assumed): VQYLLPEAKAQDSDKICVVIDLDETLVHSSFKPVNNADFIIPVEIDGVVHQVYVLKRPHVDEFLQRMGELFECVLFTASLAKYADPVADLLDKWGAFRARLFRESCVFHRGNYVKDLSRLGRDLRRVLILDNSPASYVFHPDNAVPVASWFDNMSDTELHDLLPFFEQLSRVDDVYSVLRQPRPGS
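Test system: SCP-1 phosphatase catalytic domain, residues 76-261; measured by: colorimetric phosphate reagent with accelerator and stabiliser, absorbance at 630 nm; timing: enzyme reaction 45 min at room temperature, colour 5 min, stabilisation 30 min; also added: Phosphorylated 17-residue peptide substrate; compound dosing: one concentration, 20 µM, with 1.0% DMSO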
CSN deneddyl inh = blocks human CSN-mediated cullin deneddylation; Q92905; Purified CSN, SCF-Nedd8-OG deneddylation, fluorescence polarization; inhibition, % at 12.5 µM; actives 0.38% (n = 360,000); AID 651999;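 active means pattern-corrected inhibition above about 35%, with an unprinted fluorescence ratio check between 0.5 and 1.5, limit read from the data, passing the limit was not always enough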;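 further: 0% = enzyme with substrate and 100% = substrate without enzyme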
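Schedule: reaction 90 min, room temperature / Assay system: HEK293T-derived human Csn5 enzyme / Input: Csn5 at 0.24 nM final / Measure: inhibition of Csn5 cleavage, % / Control set: substrate-only high control, full reaction low control / Technique: fluorescence polarization of the substrate / Buffer or medium: Tris/NaCl/DTT buffer, pH 7.5 / Reagent: SCFSkp2-Nedd8OG substrate at 10 nM final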
An asterisk follows results filed as active; / = not tested or not shown; + = active, no number.

SMILES	DNMT1 block	STEP block	SUMO1 PPI mod	LMPTP block	Scp1 inh	CSN deneddyl inh
COc1cccc(-c2c(-c3cc(OC)cc(OC)c3)n(C)c3ccc(-c4cccc5[nH]ccc45)cc23)c1	-6	-4	10	5	14	7
Cc1cc(=O)oc2cc(OCC(=O)NCCCN3CCOCC3)ccc12	0	1	40*	-1	-3	2
CCOC(=O)/C(C)=C1\NC(C)(C)Cc2ccccc21	1	2	1	-1	101*	4
COc1ccc([C@H]2C(C#N)=C([S-])N[C@](C)(O)[C@@H]2[n+]2ccccc2)cc1	47	-1	-34	49*	-8	7
Cc1cccc(NC(=S)N2CCN(S(=O)(=O)c3cccc(F)c3)CC2)c1	5	-2	2	1	29	4
CCN1CCc2c(sc(NC(=S)NC(=O)c3ccccc3)c2C#N)C1	-5	-3	-1	58*	9	48*
Cc1cccc(C(=O)NNC(=O)c2ccc(Br)cc2)c1	-1	15	-2	-1	-1	0
COc1ccc(-n2nc3c(N4CCC(C(=O)N5CCC(C)CC5)CC4)nnc(C)c3c2C)cc1	1	-5	-8	5	0	64*
COc1cc(C2C3=C(Nc4nc(N)[nH]c(=O)c42)c2ccccc2C3=O)ccc1O (stereo not drawn)	1	7	-2	10	-2	3
O=c1[nH]c2ccccc2c2nc(-c3cccc(S(=O)(=O)N4CCCC4)c3)nn12	-2	9	42*	7	8	3
Cn1cc(C(=O)c2ccccc2C(=O)O)cc1C(=O)C(Cl)(Cl)Cl	-3	1	-2	3	-3	43*
COc1ccc(CC(=O)Nc2nnc(C(C)C)s2)cc1OC	1	-2	-2	-2	-14	6
CC(=O)Oc1cc2c(c3ccccc13)CCC2=O	-6	2	-17	-2	-5	-2
CCc1cccc(NC(=O)c2ccc(CNc3c(N4CCCC4)c(=O)c3=O)cc2)c1	-3	3	49*	2	-4	-4
CCOc1ccccc1NC(=O)C(OC(=O)c1cnccn1)c1ccccc1 (stereo not drawn)	-3	-2	6	-1	-10	-1
CNC(=S)Nc1ccc(C(N)=O)cc1	1	-3	0	-1	-4	3
Cc1cccc(N2CC(C(=O)Nc3nnc(SCC(=O)N4CCOCC4)s3)CC2=O)c1 (stereo not drawn)	-3	4	18	3	-1	1
N#Cc1c(SCC(=O)Nc2ccc(Cl)cc2Cl)sc2c(O)cc(=O)[nH]c12	21	7	4	22	41	10
COc1ccc(CCn2c(N)c(C(=O)NCc3ccco3)c3nc4ccccc4nc32)cc1	-35	0	8	4	-3	11
Cn1c(=O)c2cc(S(=O)(=O)NC(C(=O)Nc3cccnc3)c3ccccc3)ccc2n(C)c1=O (stereo not drawn)	1	4	7	-1	-10	3
C/C(=N\NS(=O)(=O)c1ccc(Cl)c([N+](=O)[O-])c1)c1ccc(C)o1	23	1	-3	55*	-2	2
Nc1c(C(=O)NCc2ccco2)sc2nc3c(cc12)C(=O)CCC3	0	1	6	13	74*	12
Cn1c(=O)c(N)c2c3c(c(Br)ccc31)C(=O)c1ccccc1-2	155*	-65	-44	6	-8	-79
NC(=O)Cn1nnc(-c2ccc(CN3CCCCC3)cc2)n1	3	1	58*	0	-1	1
CCOC(=O)C1=C(N)n2c(s/c(=C\c3cccnc3)c2=O)=C(C(=O)OC)C1c1cccnc1 (stereo not drawn)	17	3	-4	0	3	67*
CCC(=O)C1CCCN(C(=O)c2ccc(OC)c(OC3CCN(C(C)=O)CC3)c2)C1 (stereo not drawn)	2	-2	43*	-1	-7	1
c1ccc(-c2noc(CN3CCN(c4ccccc4)CC3)n2)cc1	-4	-1	6	0	-8	2
